Measured values published in ChEMBL document CHEMBL2331541, “Small molecule antivirulents targeting the iron-regulated heme oxygenase (HemO) of P. aeruginosa” (J Med Chem, 2013).
Converted amounts (≈) assume the structure as drawn. The source made the active and inactive calls. No cut-off for these calls is given here.

What was measured:
Pseudomonas aeruginosa [1] = assay: Antimicrobial activity against Pseudomonas aeruginosa FRD1; format: functional
Summary of the method: (§1)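 Strains grown from single colony 8 h at 37 °C in LB, diluted to OD600 0.05, incubated in LB alone or with 250−1500 μM compound. OD600 read at 6, 12 and 24 h, blank with matching inhibitor concentration subtracted. MIC50 averaged from three separate experiments.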

[2] = Binding affinity to Pseudomonas aeruginosa apo Heme oxygenase expressed in Escherichia coli BL21(DE3) assessed as decrease in tryptophan fluorescence
Summary of the method: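 Apo-HemO held at 1 μM in 20 mM Tris-HCl (pH 7.5), titrated with inhibitor 0.05−500 μM. Excitation 295 nm, emission scanned 300−500 nm; fluorescence decrease at 330 nm used in 1/ΔA vs 1/[I] reciprocal plot, slope giving KD. Mean of three separate experiments.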

Pseudomonas aeruginosa [3] = assay: Antimicrobial activity against Pseudomonas aeruginosa PAO1; format: functional; summary of the method: as §1
Pseudomonas aeruginosa [4] = assay: Binding affinity to Pseudomonas aeruginosa apo Heme oxygenase expressed in Escherichia coli BL21(DE3) assessed as shift in specific resonance at 4.2 mM after 2 hrs by chemical shift NMR analysis
Summary of the method: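 15N-labeled apo-HemO at 1.2 mM (50 mM phosphate, 100 mM KCl, 95% H2O/5% D2O) with inhibitor at 0, 0.7, 1.05, 2.1 or 4.2 mM; inhibitor dissolved into protein 2 h at room temperature, centrifuged. 1H−15N TROSY-HSQC at 25 °C; combined shift Δppm = sqrt(ΔδHN² + (0.2·ΔδN)²).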

Pseudomonas aeruginosa [5] = assay: Antimicrobial activity against Pseudomonas aeruginosa WR5; format: functional; summary of the method: as §1
Pseudomonas aeruginosa [6] = assay: Binding affinity to Pseudomonas aeruginosa apo Heme oxygenase expressed in Escherichia coli BL21(DE3) after 4 hrs by STD-NMR analysis
Summary of the method: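 STD-NMR at 25 °C, 500 MHz: inhibitor-saturated solution (50 mM sodium phosphate, 100 mM NaCl, D2O, pH 7.4, stood about 4 h, centrifuged) mixed with 3−4 μM HemO; inhibitor about 5 mM by TSP reference. Selective saturation 2 s via 50 ms Gaussian pulses; repeated with 10 s interscan delay. Strongest-saturated proton set to 100%.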

Pseudomonas aeruginosa [7] = assay: Antimicrobial activity against Pseudomonas aeruginosa PAO1 infected in Caenorhabditis elegans glp-4(bn2) assessed as increase in host lifespan at 250 ug/ml; format: functional, organism-based
Summary of the method: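 Synchronized glp-4(bn2) young adults (30) exposed 12 h to P. aeruginosa PAO1 lawn on PGS agar (peptone, NaCl, glucose, 0.15 M sorbitol), washed in M9, reseeded on E. coli OP50 PGS-agar plates containing inhibitor. Viability scored daily; death taken as no response to touch. Average of three experiments.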

Pseudomonas aeruginosa [8] = assay: Antimicrobial activity against Pseudomonas aeruginosa PAO1 infected in Caenorhabditis elegans glp-4(bn2) assessed as reduction in CFU at 250 ug/ml by serial dilution method; format: functional, organism-based
Summary of the method: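 Infected worms (PAO1, 12 h on PGS agar) moved to E. coli OP50 plates with inhibitor; at 24, 48, 72 and 96 h, 10 live worms washed three times in M9 with 1 mM sodium azide, disrupted with 1.0 mm silicon carbide beads by vortexing 1 min, debris pelleted, lysate serially diluted and plated on PIA for cfu. Uninfected and untreated infected worms as controls.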

Row | MIC50 (Pseudomonas aeruginosa [1]) [µg/mL] | MIC50 (Pseudomonas aeruginosa [3]) [µg/mL] | Activity (Pseudomonas aeruginosa [4]) | MIC50 (Pseudomonas aeruginosa [5]) [µg/mL] | Activity (Pseudomonas aeruginosa [6]) | SMILES | Kd [2] [µM] | Activity (Pseudomonas aeruginosa [7]) | Activity (Pseudomonas aeruginosa [8])
1 | 950 (≈ 3370 µM) | 1200 (≈ 4250 µM) | Active | 1100 (≈ 3900 µM) | Active | O=C(O)/C=C/C(=O)Nc1ccc(Nc2ccccc2)cc1 | 18.4 | Active | –
2 | 750 (≈ 2650 µM) | 1000 (≈ 3530 µM) | – | 800 (≈ 2820 µM) | – | O=C(O)/C=C/C(=O)Nc1ccc(Oc2ccccc2)cc1 | 29.3 | – | –
3 | 190 (≈ 926 µM) | 250 (≈ 1220 µM) | Active | 210 (≈ 1020 µM) | Active | CN(C)c1ccc(/C=N/NC(=N)N)cc1 | 31.2 | Active | Active
